NPY Y1 blocker: antagonists of human neuropeptide Y receptor Y1 | inhibition, % at 3.6 µM | HEK293-CNG Y1 cells, membrane potential fluorescence; NPY at EC95, then isoproterenol | P25929 | 200,000 compounds, 1% hits;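 active = inhibition above the campaign mean inhibition of all tested compounds plus 3 SD, cut at about 20% in these data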;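 note: 0% = DMSO wells given NPY plus isoproterenol and 100% = isoproterenol alone without NPY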
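Test system – HEK293 Y1/CNG channel cell line · Also added – NPY agonist 25 nM, then isoproterenol 1 µM plus Ro 20-1724 25 µM · Compound dosing – one concentration, 3.6 µM, in 0.4% DMSO · Schedule – compound incubation 1 h at room temperature, readout 45 min post-stimulation · Technique – fluorescence, membrane potential probe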
NPY-Y2 antag: blocks the human neuropeptide Y Y2 receptor. NPY-Y2 expressing cells, antagonist mode. P49146. AID 793. 140,000 compounds, 0.99% hits. inhibition, % at 2.7 µM; in the data active = inhibition above about 17%;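 note: 0% = vehicle with agonist challenge and 100% = reference antagonist with challenge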
Target sequence (P49146 whole entry, looked up): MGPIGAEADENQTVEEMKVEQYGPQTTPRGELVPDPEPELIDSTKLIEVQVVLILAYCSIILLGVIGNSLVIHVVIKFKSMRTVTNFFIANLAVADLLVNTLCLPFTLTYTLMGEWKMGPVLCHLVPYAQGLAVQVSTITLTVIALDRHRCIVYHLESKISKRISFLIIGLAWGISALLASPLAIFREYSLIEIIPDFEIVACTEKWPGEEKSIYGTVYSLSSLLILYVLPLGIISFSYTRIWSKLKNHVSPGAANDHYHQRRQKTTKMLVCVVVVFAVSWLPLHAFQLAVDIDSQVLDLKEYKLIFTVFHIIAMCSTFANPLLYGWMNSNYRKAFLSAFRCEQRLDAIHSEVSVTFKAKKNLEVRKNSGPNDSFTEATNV
NPY-Y2 PAM-ag: potentiators or agonists of human neuropeptide Y receptor Y2 | P49146 | cells expressing NPY-Y2, potentiator/agonist read-out | activation, % at 3.6 µM | 220,000 compounds, 0.45% hits | AID 1359; in the data active = activation above about 27%;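 note: cells stimulated with NPY near EC25 plus isoproterenol at EC100; 0% = vehicle plus submaximal agonist and 100% = vehicle plus saturating agonist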
Calpain2 inh: calpain II (pig) inhibition; purified calpain II, fluorogenic peptide substrate, 30 min; inhibition, % at 16 µM; 220,000 compounds, 0.37% hits; AID 1236;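 active = inhibition above about 50%, limit read from the data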
Tb hexokinase: T. brucei hexokinase 1 inhibition; recombinant TbHK1, G6PDH-coupled NADH A340; inhibition, % at 10 µM; 220,000 compounds, 0.11% hits;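 active = inhibition of 50% or more in the single-dose primary screen; inactive = inhibition below 50%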
NPY-Y1 PAM-ag: potentiates or activates human NPY-Y1 receptor | AID 1304 | NPY-Y1 expressing cells, potentiator/agonist activation | P25929 | activation, % at 3.6 µM | 220,000 compounds, 0.37% hits; in the data active = activation above about 33%, passing the limit was not always enough;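 note: cells stimulated with NPY at EC10 then isoproterenol at EC100; 0% = low agonist plus stimulus and 100% = saturating agonist plus stimulus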
Active calls of the source: *; nt = not tested or not shown. Hits are enriched below; roughly 2.3% of the tested compounds scored in any of these assays.

SMILES	NPY Y1 blocker	NPY-Y2 antag	NPY-Y2 PAM-ag	Calpain2 inh	Tb hexokinase	NPY-Y1 PAM-ag
COc1ccc(/C(C)=N/N=C2/NC(=O)CC(C(=O)O)S2)cc1F (configuration not stated)	nt	nt	3	9	-54	-12
O=C(N/N=C/c1ccc(Cl)cc1)c1sccc1OCc1ccc(F)cc1	109*	113*	-153	6	-3	-227
COC(=O)Cc1c[nH]c2cccc(OCC(O)CN(Cc3ccccc3)C(C)C)c12 (configuration not stated)	-14	4	90*	-22	8	97*
CN(C)c1nc(NCc2ccccc2)nc(SCC(=O)Nc2ccccc2Cl)n1	26*	43*	-3	11	5	2
COc1cc(/C=C2\SC(=O)N(c3cccc(Cl)c3)C2=O)cc([N+](=O)[O-])c1O	-5	nt	11	66*	9	35
N#C/C(=N\Nc1ccccc1)C(N)=S	nt	nt	2	9	-14	1
CCC(=O)N1CCN(c2ccc(Cl)cc2NC(=O)c2ccc(Br)o2)CC1	9	17*	-1	nt	-4	-31
O=c1/c(=C/c2ccc(O)c([N+](=O)[O-])c2)sc2nc3ccccc3n12	-3	nt	0	3	78*	6
O=C1c2ccccc2C(=O)N1CCCCSc1nnnn1-c1ccccc1	3	8	-4	54*	-3	-26
N#CCCN(C(=O)COc1ccc(Cl)cc1Cl)c1ccccc1	-4	1	-9	0	3	6
O=C(Cc1ccccc1)N1CCc2ccccc21	4	4	-13	-31	-4	-10
NC(Cc1ccc2nsnc2c1)C(=O)O (configuration not stated)	3	-1	8	nt	-8	-12
CCc1nnc(NS(=O)(=O)c2ccc(NC(=S)NC(=O)c3ccc(Br)cc3)cc2)s1	1	2	-5	70*	0	-10
COC(=O)CCCCCCCCC(=O)Nc1nc2ccccc2s1	4	8	0	-21	3	16
Cc1ccc2nc(-c3ccc(NC(=S)NC(=O)C(C)C)cc3)sc2c1	-1	-1	13	-74	-31	51*
COc1cc2c(cc1OC)-c1cc(NC3CCCCCCC3)nc(=O)n1CC2	64*	72*	-54	-134	-12	-65
CC(=O)Nc1nc2ccc(-c3nc4ccccc4o3)cc2s1	-15	-6	37*	-113	-40	46*
Cc1ccc(-c2[nH]nc3c2C(c2ccoc2)C(C#N)=C(N)O3)cc1C (configuration not stated)	110*	87*	-8	3	0	-16
CSc1ccc(CN2CCC(C(=O)NCc3ccc(C)cc3)CC2)cc1	13	nt	-25	14	12	-21
COc1cc2c(cc1OC)-c1cc(NC3CCCCC3)nc(=O)n1CC2	33*	12	-2	-48	-27	-45
Cc1cccc(CCNS(=O)(=O)c2ccc(S(=O)(=O)N3CCC(C)CC3)cc2)c1	22*	1	-3	nt	-9	3
COc1ccc(-c2cc(C(=O)N3CCCc4ccccc43)no2)cc1	6	5	-10	53*	2	-14
COc1ccc(Oc2ccc(-c3ccn[nH]3)cc2)cc1	nt	nt	5	20	2	-12
CCOC(=O)C1CCCN(S(=O)(=O)c2cccs2)C1 (configuration not stated)	0	3	6	57*	5	-28
Cc1ccc(OCC(=O)O/N=C(\N)Cc2ccc([N+](=O)[O-])cc2)cc1C	nt	nt	-33	27	5	-8
SMILES	NPY Y1 blocker	NPY-Y2 antag	NPY-Y2 PAM-ag	Calpain2 inh	Tb hexokinase	NPY-Y1 PAM-ag
COC(=O)c1ccc(CNC(=O)c2ccc(COc3ccccc3)cc2)cc1	-1	7	5	9	24	-3
O/N=C/c1cccnc1Sc1ccccc1	-5	nt	4	-5	0	-3
O=C(Cc1ncc(C(F)(F)F)cc1Cl)NCc1ccco1	-2	nt	3	-6	4	13
Cc1cc(=O)[nH]c(SCC(=O)N(CCC#N)c2ccccc2)c1C#N	11	nt	-6	-25	-3	15
COC(=O)CN1C(c2ccc(Cl)cc2)=Nc2ccc(Cl)cc2C1c1ccccc1 (configuration not stated)	27*	19*	-5	21	-6	-24
COCc1cc(C)nc2sc(C(=O)NN)c(-n3cccc3)c12	1	nt	-20	-4	4	-5
COc1cccc(N2CCN(c3ncnc4c3[nH]c3ccccc34)CC2C)c1 (configuration not stated)	6	11	2	13	-10	28
Cc1ccc(CN2CCN(Cc3cn[nH]c3-c3cccc(F)c3)CC2CCO)o1 (configuration not stated)	4	nt	-13	-21	-11	2
NCCCC[C@H]1CN=C(N)N1CCC12CC3CC(CC(C3)C1)C2	nt	nt	nt	30	2	nt
O=C(O/N=C/c1ccc2c(c1)OCO2)c1ccc([N+](=O)[O-])cc1	-3	nt	-3	70*	-11	6
CCC(C)(C(=O)NC1CCCC1)N(Cc1cccs1)C(=O)Cc1cccs1 (configuration not stated)	37*	38*	8	9	-5	-30
CCc1ccc(CN(C)C(=O)CCc2nnc(COc3ccccc3)o2)cc1	1	nt	-4	5	-7	1
COc1ccc(CCNCC(O)COc2cccc(Br)c2)cc1OC (configuration not stated)	nt	nt	82*	-6	3	105*
Clc1nc(CN2CCCCC2)nc2sc3c(c12)CCC3	-4	nt	0	-31	-2	-6
Cn1c(N)c(C(=O)COC(=O)C2CCC(C(C)(C)C)CC2)c(=O)n(C)c1=O (configuration not stated)	5	1	3	110*	-7	7
Cc1ccc(Cl)cc1NC(=O)COC(=O)c1ccccc1O	nt	nt	-2	-43	-18	-11
Cc1ccc([N+](=O)[O-])cc1NC(=O)CN(C(=O)c1ccccc1Cl)C1CCCCC1	50*	26*	11	-1	-1	-9
O=C1NC(=Nc2ccccc2)S/C1=C/c1cccs1	2	nt	-13	106*	0	9
O=C(N/N=C/c1ccc(F)cc1)c1sccc1OCc1ccc(F)cc1	11	23*	-39	-14	3	-50
COc1ccccc1NC(=O)COC(=O)C12CC3CC(CC(Cl)(C3)C1)C2	3	nt	-2	62*	1	1
O=C1CC(c2ccccc2)Cc2nc(N3CCc4ccccc4C3)ncc21 (configuration not stated)	7	4	-11	54*	0	-16
CC(=O)Nc1nc(-c2ccc(Cl)cc2)ns1	0	2	16	-15	-2	-19
CCOC(=O)c1nn(-c2cccc(C)c2)c2nc(-c3ccccc3)c(C#N)c(=O)n12	-2	1	-8	-57	-5	-9

Assay outcomes: PubChem BioAssay, several laboratories
